Series [1] can be described thus: Inhibition of PDE11.
A short description of series [2]: Inhibition of PDE6.
Series [3] deals with cGMP-specific 3',5'-cyclic phosphodiesterase (Homo sapiens, UniProt O76074). Briefly: Inhibition of PDE5.
Series [4] is described as follows: Selectivity ratio of IC50 for PDE6 to IC50 for PDE5.
The nature of series [5]: Half life in Sprague-Dawley rat at 2 mg/kg, po and 2mg/kg, iv. Also noted: dose 2 mg/kg, route oral. The settings on record: in vivo. It is filed as ADME, organism-based. An outline of the steps:
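Sprague Dawley rats (n = 3) dosed IV at 2 mpk in 70% PEG400/20% 0.05 M citrate buffer/10% ethanol, pH 5.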

Series [6] is described as follows: Selectivity ratio of IC50 for PDE11 to IC50 for PDE5.
Series [7] can be described thus: Aqueous solubility at pH 7.4. The format is physicochemical. To be noted: aqueous medium.

With `O=c1c(NCC2CCOCC2)nc2ccc(-c3ccc(F)cc3)nc2n1Cc1ccccn1`, the values for the IC50 in series [1], in series [2] and in series [3] were 970 nM, 920 nM and 20.3 nM, respectively.
In the case of `O=c1c(NCCN2CCOCC2)nc2ccc(-c3ccc(F)c(F)c3)nc2n1CC1CCCCC1`, the IC50 in series [1] is 213 nM; in series [2], 195 nM; in series [3], 1.6 nM. Further, the Ratio IC50 in series [4] was greater than 100.
Turning to `COc1ccc(-c2ccc3nc(NCC4CCOCC4)c(=O)n(CC4CCCCC4)c3n2)cn1`, the values for the IC50 in series [1], in series [2] and in series [3] were 8.1 nM, 32 nM and 0.3 nM, respectively.
Regarding `O=c1c(NCc2cccnc2)nc2ccc(-c3ccc(F)cc3)nc2n1CC1CCCCC1`, the IC50 in series [1] was 558 nM; in series [2] it was 871 nM; in series [3], 13.4 nM.
Regarding `COc1ncc(-c2ccc3nc(NCC4CCOCC4)c(=O)n(CC4CCCCC4)c3n2)cn1`, the IC50 was determined as 8.2 nM in series [1], 36.3 nM in series [2] and 0.3 nM in series [3].
In the case of `CCCOCCn1c(=O)c(NCCN2CCOCC2)nc2ccc(-c3ccc(OC)nc3)nc21`, the values for the IC50 in series [1], in series [2] and in series [3] were 1540 nM, 317 nM and 2.4 nM, respectively. The same compound gave a half-life in series [5] of 3 h. The Ratio IC50 was greater than 600 in series [6] and greater than 100 in series [4].
In the case of `CCCOCCn1c(=O)c(NCCN2CCOCC2)nc2ccc(-c3c(C)noc3C)nc21`, the 50% inhibitory concentration (IC50) was greater than 2000 nM in series [1], 1980 nM in series [2] and 36.5 nM in series [3].
`COc1ccc(-c2ccc3nc(NCCN4CCOCC4)c(=O)n(CC4CCCCC4)c3n2)cn1` displayed a solubility in series [7] of less than 3 µM. Moreover, the IC50 in series [1] stood at 5.9 nM; in series [2], 25.2 nM; in series [3], 0.4 nM.
With `CCCOCCn1c(=O)c(NCCN2CCOCC2)nc2ccc(-c3ccc(=O)[nH]c3)nc21`, the IC50 in series [3] is 534 nM.
For the compound `O=c1c(NCC2CCOCC2)nc2ccc(-c3ccc(O)nc3)nc2n1CC1CCCCC1`, the IC50 in series [1] worked out at 79.2 nM; in series [2] it was 112 nM; in series [3] it was 2.9 nM.
As for `Nc1nc2ccc(-c3ccc(F)cc3)nc2n(CC2CCCCC2)c1=O`, the IC50 in series [1] was 145 nM; in series [2], 114 nM; in series [3], 28.5 nM.
On to `CN(C)C(=O)CNc1nc2ccc(-c3ccc(F)cc3)nc2n(CC2CCCCC2)c1=O`, for which the IC50 in series [1] was 90.9 nM; in series [2], greater than 2000 nM; in series [3], 3.5 nM.
`CCCOCCn1c(=O)c(NCC2CCOCC2)nc2ccc(-c3ccc(F)cc3)nc21`: the IC50 in series [1] was greater than 2000 nM; in series [2], greater than 2000 nM; in series [3], 22.4 nM.
Turning to `O=c1c(NCC2CCOCC2)nc2ccc(-c3ccc(F)cc3)nc2n1Cc1cccnc1`, the IC50 in series [1] stood at 474 nM; in series [2], 375 nM; in series [3], 2.5 nM.
In turn, `CC(C)Cn1c(=O)c(NCC2CCOCC2)nc2ccc(-c3ccc(F)cc3)nc21` returned an IC50 in series [3] of 224 nM.
Compound `CCOCCn1c(=O)c(NCC2CCOCC2)nc2ccc(-c3ccc(F)cc3)nc21` had an IC50 in series [3] of 149 nM.
Take `COc1ccc(Cn2c(=O)c(NCCN3CCOCC3)nc3ccc(-c4ccc(F)cc4)nc32)cc1`: the IC50 in series [1] came to 345 nM; in series [2], 10.1 nM; in series [3] it was 1.3 nM. In addition, in series [6], the Ratio IC50 is 100.
Turning to `O=c1c(NCCN2CCOCC2)nc2ccc(-c3ccc(F)cc3)nc2n1CC1CCCCC1`, the IC50 in series [1] came to 405 nM; in series [2], 240 nM; in series [3], 4.6 nM. In addition, in series [4], the Ratio IC50 was greater than 100.
`CCCOCCn1c(=O)c(NCC(=O)N(C)C)nc2ccc(-c3ccc(OC)nc3)nc21`: the IC50 in series [1] is 1210 nM; in series [2], 1190 nM; in series [3], 14.5 nM. Further, the Ratio IC50 is greater than 600 in series [6] and greater than 100 in series [4].
For `COc1ccc(-c2ccc3nc(NCC(=O)N(C)C)c(=O)n(CC4CCCCC4)c3n2)cn1`, the IC50 in series [1] turned out to be 7.7 nM; in series [2] it was 72 nM; in series [3] it was 0.3 nM.
As to `CCCn1ccc(=O)c2c(N)nc(-c3ccccc3)cc21`, the figures for the IC50 in series [2] and in series [3] were 6 nM and 51 nM, respectively.
Turning to `O=c1c(NCC2CCOCC2)nc2ccc(-c3ccc(F)cc3)nc2n1CC1CCCCC1`, the IC50 in series [1] was 324 nM; in series [2], 459 nM; in series [3], 3 nM. The Ratio IC50 in series [4] was greater than 100.
In the case of `O=c1c(NCC2CCOCC2)nc2ccc(-c3ccc(F)cc3)nc2n1Cc1cc(F)cc(F)c1`, the IC50 in series [1] stood at 390 nM; in series [2], 910 nM; in series [3], 2.7 nM.
With `Cc1noc(C)c1-c1ccc2nc(NCCN3CCOCC3)c(=O)n(CC3CCCCC3)c2n1`, the IC50 worked out at 286 nM in series [1], 41.6 nM in series [2] and 1 nM in series [3].
`COc1ccc(Cn2c(=O)c(NCCN3CCOCC3)nc3ccc(-c4ccc(F)c(F)c4)nc32)cc1`: the IC50 is 482 nM in series [1], 11.6 nM in series [2] and 2 nM in series [3]. The Ratio IC50 in series [6] amounted to 100.
Turning to `COc1ccc(Cn2c(=O)ccc3ccc(-c4ccncc4)cc32)cc1`, the IC50 in series [1] stood at 41 nM; in series [2], 150 nM; in series [3], 25 nM.
With `CCCOCCn1c(=O)c(NCCN2CCOCC2)nc2ccc(-c3ccc(F)cc3)nc21`, the IC50 in series [1] was greater than 2000 nM; in series [2], 1850 nM; in series [3] it was 33.3 nM.
For the compound `O=c1c(NCC2CCOCC2)nc2ccc(-c3ccncc3)nc2n1CC1CCCCC1`, the IC50 in series [1] came to 36.5 nM; in series [2], 33.5 nM; in series [3], 0.9 nM.
On to `CCCOCCn1c(=O)c(NCC2CCOCC2)nc2ccc(-c3ccc(OC)nc3)nc21`, for which the IC50 in series [1] came to 1230 nM; in series [2] it was 350 nM; in series [3] it was 2.3 nM. Moreover, the Ratio IC50 is greater than 600 in series [6] and greater than 100 in series [4].
Regarding `CCCOCCn1c(=O)c(NCCN2CCOCC2)nc2ccc(-c3cnc(OC)nc3)nc21`, the IC50 is greater than 2000 nM in series [1], greater than 2000 nM in series [2] and 26.7 nM in series [3].
On to `CCCCCN1C(=O)CN(C)c2ncc(-c3ccc(F)c(F)c3)cc21`, for which the IC50 was greater than 2000 nM in series [1], 1160 nM in series [2] and 43 nM in series [3].
Consider `CCCOCCn1c(=O)c(NCC2CCOCC2)nc2ccc(-c3ccncc3)nc21`, for which the values for the IC50 in series [1], in series [2] and in series [3] were greater than 2000 nM, 1170 nM and 33.9 nM, respectively.
Consider `CC(C)OCCn1c(=O)c(NCCN2CCOCC2)nc2ccc(-c3ccc(F)c(F)c3)nc21`, for which the IC50 in series [1] was 1660 nM; in series [2], 979 nM; in series [3] it was 52.5 nM.

The record behind these values is ChEMBL document CHEMBL1154009, “Identification, synthesis and SAR of amino substituted pyrido[3,2b]pyrazinones as potent and selective PDE5 inhibitors” (Bioorg Med Chem Lett, 2009).
